Measurements as given in ChEMBL document CHEMBL4118248, “Small Molecule Proprotein Convertase Subtilisin/Kexin Type 9 (PCSK9) Inhibitors: Hit to Lead Optimization of Systemic Agents” (J Med Chem, 2018).

Columns and labels:
[1] = test system: Bone marrow cell; assay: Cytotoxicity against rat bone marrow cells assessed as reduction in cell viability after 72 hrs by CellTiter-Glo assay; type: cell-based
[2] = molecular target: 80S Ribosome; assay: Binding affinity of [3H]PF-06446846 to human 80S ribosome
[3] = Apparent permeability in RRCK cells; type: ADME, cell-based, Canis lupus familiaris, MDCKII-LE; details: dog, MDCK
Procedure, shortened: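 Passive permeability measured in RRCK cells, a modified Madin-Darby canine kidney line; Papp reported in 10^-6 cm/s.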

[4] = test system: Rattus norvegicus; assay: Toxicity in Crl:CD(SD) rat assessed as single cell necrosis in crypt cells in ileum at 50 mg/kg/day, po daily via gavage for 14 days measured on day 15 post last dose; type: organism-based; details: in vivo, 336 h
[5] = test system: Rattus norvegicus; assay: Reduction in LDL cholesterol level in Crl:CD(SD) rat at 50 mg/kg/day, po daily via gavage for 14 days measured on day 15 post last dose relative to control; type: functional; parameters: scale not given: the % may be the effect or the level left
[6] = molecular target: Cytochrome P450 2D6 (Homo sapiens, UniProt P10635); assay: Inhibition of CYP2D6 (unknown origin); type: ADME
Cytochrome P450 2D6, sequence (P10635 whole entry): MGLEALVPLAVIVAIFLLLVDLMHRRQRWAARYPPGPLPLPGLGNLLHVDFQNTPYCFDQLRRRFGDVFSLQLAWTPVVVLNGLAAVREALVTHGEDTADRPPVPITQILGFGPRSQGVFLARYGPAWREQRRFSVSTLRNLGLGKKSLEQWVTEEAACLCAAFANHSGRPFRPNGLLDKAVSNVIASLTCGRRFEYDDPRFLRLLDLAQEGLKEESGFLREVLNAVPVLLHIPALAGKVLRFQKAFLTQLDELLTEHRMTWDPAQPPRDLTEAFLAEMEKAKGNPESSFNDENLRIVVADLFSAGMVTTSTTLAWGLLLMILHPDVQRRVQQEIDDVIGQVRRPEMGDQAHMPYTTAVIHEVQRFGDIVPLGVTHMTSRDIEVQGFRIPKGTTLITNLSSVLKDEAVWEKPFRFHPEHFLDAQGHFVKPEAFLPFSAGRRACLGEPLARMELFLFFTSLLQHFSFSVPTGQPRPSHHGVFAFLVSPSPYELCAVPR
Procedure, shortened: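 Inhibition of CYP1A2, 2D6, 2C9 and 3A4 reported as IC50, or as percent inhibition at 3 µM.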

[7] = test system: Rattus norvegicus; assay: Toxicity in Crl:CD(SD) rat assessed as discolored/mottled liver at 50 mg/kg/day, po daily via gavage for 14 days measured on day 15 post last dose; type: organism-based; details: in vivo, 336 h
Procedure, shortened: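 Male rats, 5 per group, given vehicle or compound at 50 mg/kg/day by oral gavage for 14 days. Mortality, clinical signs and hematology monitored throughout. Necropsy on day 15 with microscopy of bone marrow, ileum, duodenum, jejunum and liver. Toxicokinetics at 1, 3, 6 and 24 h post-dose on day 14.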

[8] = Total Cmax in Crl:CD(SD) rat at 15 mg/kg/day, po daily via gavage for 14 days measured on day 14 post last dose up to 24 hrs; type: ADME, organism-based; parameters: dose 15 mg/kg/day, route oral; details: in vivo
[9] = test system: Rattus norvegicus; assay: Toxicity in Crl:CD(SD) rat assessed as decrease in total nucleated cell count at 50 mg/kg/day, po daily via gavage for 14 days measured on day 15 post last dose relative to control; type: organism-based; parameters: scale not given: the % may be the effect or the level left; details: in vivo, 336 h
[10] = test system: Rattus norvegicus; assay: Toxicity in Crl:CD(SD) rat at 5 to 15 mg/kg/day, po daily via gavage for 14 days measured on day 15 post last dose; type: organism-based; details: in vivo, 336 h
[11] = Intrinsic clearance in human liver microsomes; type: ADME, microsome; details: read-out: CLH
[12] = test system: Rattus norvegicus; assay: Toxicity in Crl:CD(SD) rat at 15 mg/kg/day, po daily via gavage for 14 days; type: organism-based; details: in vivo, 336 h

**Q.** For `O=C(c1ccc(-n2nnc3cccnc32)cc1)N(c1ncccc1Cl)[C@@H]1CCCNC1`, which IC50 [1] is on record?
**A.** 1200 to 2900 nM

**Q.** And the Ki [2]?
**A.** 7 µM

**Q.** And the Papp [3]?
**A.** 15 ×10⁻⁶ cm/s

**Q.** What about the Activity [4] of the same compound?
**A.** Toxic

**Q.** And the Activity [5]?
**A.** 58%

**Q.** And the IC50 [6]?
**A.** > 30 µM

**Q.** And the Activity [7]?
**A.** Toxic

**Q.** And the Cmax [8]?
**A.** 1640 ng/mL

**Q.** And the Activity [9]?
**A.** 30%

**Q.** And the Activity [10]?
**A.** Non-Toxic

**Q.** And the microsomal CLint [11]?
**A.** 9.7 µL/min/mg

**Q.** What about the NOAEL [12] of the same compound?
**A.** 478 nM
